From ChEMBL document CHEMBL3351891, “Synthesis and structure-activity relationships of lapacho analogues. 2. Modification of the basic naphtho[2,3-b]furan-4,9-dione, redox activation, and suppression of human keratinocyte hyperproliferation by 8-hydroxynaphtho[2,3-b]thiophene-4,9-diones” (J Med Chem, 2014)

How the values were obtained:
HaCaT [1] = assay: Antihyperproliferative activity against human HaCaT cells assessed as inhibition of cell growth after 48 hrs by phase contrast microscopy; format: functional, cell-based
How it was run: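 Immortalized human HaCaT keratinocytes incubated with compound for 48 h; growth determined by counting dispersed cells under phase contrast microscopy. Inhibition = (1 − test/control) × 100, test N = 3 vs control N = 6−8, Student's t test; IC50 by nonlinear regression.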

HaCaT [2] = assay: Induction of superoxide generation in human HaCaT cells assessed as apoptotic cells at 5 umol/L for 18 hrs chronic treatment in presence of dicoumarol NQO-1 inhibitor (reference value: 4.3 +/- 2.6%); format: functional
HaCaT [3] = assay: Induction of superoxide generation in human HaCaT cells assessed as mean fluorescence intensity at 5 umol/L for 18 hrs chronic treatment in presence of dicoumarol NQO-1 inhibitor (reference value: 407.6 +/- 68.7 no unit); format: functional
[4] = Induction of superoxide generation measured per U of enzyme in presence of NQO-1; format: physicochemical
How it was run: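 Human recombinant NQO-1 with NADPH and compound ([…]); superoxide followed spectrophotometrically as SOD-inhibitable cytochrome c reduction, with catalase and DTPA added. Rate as μmol/L/min per U enzyme; mean ± SD, N ≥ 3.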

HaCaT [5] = assay: Induction of superoxide generation in human HaCaT cells assessed as mean fluorescence intensity at 50 umol/L for 30 mins acute treatment (reference value: 7.1 +/- 5.2 no unit); format: functional
HaCaT [6] = assay: Induction of superoxide generation in human HaCaT cells assessed as mean fluorescence intensity at 5 umol/L for 18 hrs chronic treatment (reference value: 367.5 +/- 80.1 no unit); format: functional
[7] = Induction of superoxide generation measured per 2 mU of enzyme in presence of cytochrome P450 oxidoreductase; format: physicochemical
How it was run: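 Human recombinant NADPH–cytochrome P450 oxidoreductase with compound ([…]); spectrophotometric SOD-inhibitable reduction of succinoylated cytochrome c, with catalase and DTPA present. Rate given as μmol/L/min per 2 mU enzyme; mean ± SD, N ≥ 3.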

HaCaT [8] = assay: Induction of superoxide generation in human HaCaT cells assessed as apoptotic cells at 5 umol/L for 18 hrs chronic treatment (reference value: 3 +/- 1%); format: functional
HaCaT [9] = assay: Antihyperproliferative activity against human HaCaT cells assessed as LDH release at 2 umol/L after 4 hrs; format: functional
How it was run: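 HaCaT keratinocytes exposed to test compound (2 μM) for 4 h at 37 °C; extracellular LDH in supernatant measured by UV method with pyruvate and NADH, reported as mU/mL. Vehicle control 0.2% DMSO in medium; Brij 35 with ultrasound as positive control; N = 3.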

O=C1c2ccccc2C(=O)c2[nH]cnc21
IC50 (HaCaT [1]): > 30 µM

CCOC(=O)c1cc2c(s1)C(=O)c1c(OC)cccc1C2=O
IC50 (HaCaT [1]): 2.87 µM

O=C1c2ccsc2C(=O)c2c(O)cccc21
Activity (HaCaT [2]): 6.1% | Flu intensity (HaCaT [3]): 717.7 | Activity [4]: 0.3 µmol/L/min | IC50 (HaCaT [1]): 2.75 µM | Flu intensity (HaCaT [5]): 23.8 | Flu intensity (HaCaT [6]): 610.6 | Activity [7]: 1.8 µmol/L/min | Activity (HaCaT [8]): 4.9%

O=C1c2ccsc2C(=O)c2c(Cl)cccc21
IC50 (HaCaT [1]): 3.77 µM

Nc1cccc2c1C(=O)c1sccc1C2=O
IC50 (HaCaT [1]): > 30 µM

CC(=O)Nc1cccc2c1C(=O)c1sccc1C2=O
IC50 (HaCaT [1]): 2.76 µM

O=C1c2sccc2Cc2cccc(O)c21
IC50 (HaCaT [1]): 2.5 µM

O=C1c2ccccc2C(=O)c2[se]ccc21
IC50 (HaCaT [1]): 6.12 µM

O=C1c2ccccc2C(=O)c2[nH]ccc21
IC50 (HaCaT [1]): > 30 µM

Cn1cnc2c1C(=O)c1ccccc1C2=O
IC50 (HaCaT [1]): > 30 µM

O=C1c2ccccc2C(=O)c2ocnc21
IC50 (HaCaT [1]): 0.9 µM

O=C1c2ccccc2C(=O)c2scnc21
IC50 (HaCaT [1]): 1.2 µM

CC(=O)c1cc2c(s1)C(=O)c1c(O)cccc1C2=O
Activity (HaCaT [2]): 7.3% | Flu intensity (HaCaT [3]): 813 | Activity [4]: 0.6 µmol/L/min | IC50 (HaCaT [1]): 0.4 µM | Flu intensity (HaCaT [5]): 23.7 | Flu intensity (HaCaT [6]): 921.4 | Activity [7]: 1.1 µmol/L/min | Activity (HaCaT [8]): 23%

COc1cccc2c1C(=O)c1sc(C(C)=O)cc1C2=O
IC50 (HaCaT [1]): 3.5 µM

CC(=O)c1cc2c(s1)C(=O)c1c(Cl)cccc1C2=O
IC50 (HaCaT [1]): 1.28 µM

CC(=O)c1nc2c([nH]1)C(=O)c1ccccc1C2=O
IC50 (HaCaT [1]): > 30 µM

CC(=O)c1nc2c(n1C)C(=O)c1ccccc1C2=O
IC50 (HaCaT [1]): > 30 µM

Cc1ccc2c(c1O)C(=O)c1sccc1C2=O
IC50 (HaCaT [1]): 5.3 µM

CCc1ccc2c(c1O)C(=O)c1sccc1C2=O
IC50 (HaCaT [1]): 11.4 µM

O=C(O)Cc1ccc2c(c1O)C(=O)c1sccc1C2=O
IC50 (HaCaT [1]): 21.5 µM

COC(=O)Cc1ccc2c(c1O)C(=O)c1sccc1C2=O
IC50 (HaCaT [1]): 2.8 µM

CCOC(=O)Cc1ccc2c(c1O)C(=O)c1sccc1C2=O
IC50 (HaCaT [1]): 2.1 µM

CCCOC(=O)Cc1ccc2c(c1O)C(=O)c1sccc1C2=O
IC50 (HaCaT [1]): 4.5 µM

O=C(Cc1ccc2c(c1O)C(=O)c1sccc1C2=O)OCc1ccccc1
IC50 (HaCaT [1]): > 30 µM

O=C1c2ccsc2C(=O)c2c1ccc(Cc1ccco1)c2O
Activity (HaCaT [9]): 127 mU/ml | IC50 (HaCaT [1]): 8.5 µM

O=C1c2ccsc2C(=O)c2c1ccc(Cc1ccccc1)c2O
Activity (HaCaT [9]): 107 mU/ml | IC50 (HaCaT [1]): 10.1 µM

Cc1ccc(Cc2ccc3c(c2O)C(=O)c2sccc2C3=O)cc1
IC50 (HaCaT [1]): 13.8 µM

O=C1c2ccsc2C(=O)c2c1ccc(Cc1ccc(C(F)(F)F)cc1)c2O
IC50 (HaCaT [1]): 16.7 µM

N#Cc1ccc(Cc2ccc3c(c2O)C(=O)c2sccc2C3=O)cc1
IC50 (HaCaT [1]): 14.2 µM

O=C(O)c1ccccc1Cc1ccc2c(c1O)C(=O)c1sccc1C2=O
IC50 (HaCaT [1]): 25.7 µM

O=C(O)c1ccc(Cc2ccc3c(c2O)C(=O)c2sccc2C3=O)cc1
IC50 (HaCaT [1]): > 30 µM

COC(=O)c1ccccc1Cc1ccc2c(c1O)C(=O)c1sccc1C2=O
IC50 (HaCaT [1]): 19.1 µM

COC(=O)c1ccc(Cc2ccc3c(c2O)C(=O)c2sccc2C3=O)cc1
IC50 (HaCaT [1]): > 30 µM

COc1ccc(Cc2ccc3c(c2O)C(=O)c2sccc2C3=O)cc1
IC50 (HaCaT [1]): 23.2 µM

COc1ccc(Cc2ccc3c(c2O)C(=O)c2sccc2C3=O)cc1OC
IC50 (HaCaT [1]): > 30 µM

O=C1c2ccsc2C(=O)c2c1ccc(CO)c2O
Activity (HaCaT [9]): 214 mU/ml | IC50 (HaCaT [1]): 1.2 µM

CC(=O)c1cc2c(s1)C(=O)c1c(ccc(CO)c1O)C2=O
Activity (HaCaT [9]): 284 mU/ml | IC50 (HaCaT [1]): 0.7 µM

O=Cc1cc2c(s1)C(=O)c1c(O)cccc1C2=O
IC50 (HaCaT [1]): 1 µM

CCC(=O)c1cc2c(s1)C(=O)c1c(O)cccc1C2=O
Activity (HaCaT [9]): 244 mU/ml | IC50 (HaCaT [1]): 0.38 µM

CC(C)C(=O)c1cc2c(s1)C(=O)c1c(O)cccc1C2=O
IC50 (HaCaT [1]): 0.45 µM

O=C(Cc1ccccc1)c1cc2c(s1)C(=O)c1c(O)cccc1C2=O
IC50 (HaCaT [1]): 4.42 µM

O=C(CCc1ccccc1)c1cc2c(s1)C(=O)c1c(O)cccc1C2=O
IC50 (HaCaT [1]): > 30 µM

O=C(COc1ccccc1)c1cc2c(s1)C(=O)c1c(O)cccc1C2=O
IC50 (HaCaT [1]): 11.2 µM

O=C(c1ccccc1)c1cc2c(s1)C(=O)c1c(O)cccc1C2=O
Activity (HaCaT [9]): 419 mU/ml | IC50 (HaCaT [1]): 0.8 µM

O=C(c1ccc(Cl)cc1)c1cc2c(s1)C(=O)c1c(O)cccc1C2=O
IC50 (HaCaT [1]): 5.64 µM

COc1ccc(C(=O)c2cc3c(s2)C(=O)c2c(O)cccc2C3=O)cc1
IC50 (HaCaT [1]): 4.72 µM

COc1ccc(C(=O)c2cc3c(s2)C(=O)c2c(O)cccc2C3=O)c(O)c1
IC50 (HaCaT [1]): 7.07 µM

O=C(c1cccs1)c1cc2c(s1)C(=O)c1c(O)cccc1C2=O
Activity (HaCaT [9]): 158 mU/ml | IC50 (HaCaT [1]): 0.29 µM

O=C(c1cccnc1)c1cc2c(s1)C(=O)c1c(O)cccc1C2=O
Activity (HaCaT [9]): 154 mU/ml | IC50 (HaCaT [1]): 0.3 µM

O=C(O)c1cc2c(s1)C(=O)c1c(O)cccc1C2=O
IC50 (HaCaT [1]): > 30 µM

CCOC(=O)c1cc2c(s1)C(=O)c1c(O)cccc1C2=O
Activity (HaCaT [9]): 233 mU/ml | IC50 (HaCaT [1]): 0.76 µM

CC(C)OC(=O)c1cc2c(s1)C(=O)c1c(O)cccc1C2=O
IC50 (HaCaT [1]): 0.92 µM

COc1ccc(COC(=O)c2cc3c(s2)C(=O)c2c(O)cccc2C3=O)cc1
IC50 (HaCaT [1]): 11.9 µM

O=C(OCCc1ccccc1)c1cc2c(s1)C(=O)c1c(O)cccc1C2=O
IC50 (HaCaT [1]): > 30 µM

CCN(CC)C(=O)c1cc2c(s1)C(=O)c1c(O)cccc1C2=O
Activity (HaCaT [9]): 330 mU/ml | IC50 (HaCaT [1]): 0.36 µM

CCc1noc(-c2cc3c(s2)C(=O)c2c(O)cccc2C3=O)n1
Activity (HaCaT [2]): 20.3% | Flu intensity (HaCaT [3]): 747 | Activity [4]: 0.7 µmol/L/min | Activity (HaCaT [9]): 150 mU/ml | IC50 (HaCaT [1]): 0.19 µM | Flu intensity (HaCaT [5]): 20.9 | Flu intensity (HaCaT [6]): 802.2 | Activity [7]: 1 µmol/L/min | Activity (HaCaT [8]): 77.6%

O=C1c2cc(-c3nc(CCc4ccccc4)no3)sc2C(=O)c2c(O)cccc21
IC50 (HaCaT [1]): 0.48 µM

COc1c2ccsc2c(OC)c2c(OC)cccc12
IC50 (HaCaT [1]): > 30 µM

CCC(=O)c1cc2c(OC)c3cccc(OC)c3c(OC)c2s1
IC50 (HaCaT [1]): > 30 µM

COc1c2cc(C(=O)c3cccnc3)sc2c(OC)c2c(OC)cccc12
IC50 (HaCaT [1]): > 30 µM

CCC(=O)c1cc2c(s1)C(=O)c1c(OC)cccc1C2=O
IC50 (HaCaT [1]): 3.5 µM

COc1cccc2c1C(=O)c1sc(C(=O)c3cccnc3)cc1C2=O
IC50 (HaCaT [1]): 5.7 µM

CCOC(=O)c1cc2c(OC)c3cccc(OC)c3c(OC)c2s1
IC50 (HaCaT [1]): > 30 µM

CCc1noc(-c2cc3c(OC)c4cccc(OC)c4c(OC)c3s2)n1
IC50 (HaCaT [1]): > 30 µM

CCc1noc(-c2cc3c(s2)C(=O)c2c(OC)cccc2C3=O)n1
IC50 (HaCaT [1]): 3.52 µM

O=C1c2ccsc2C(=O)c2c(O)ccc(O)c21
IC50 (HaCaT [1]): 2.7 µM

CC(=O)c1cc2c(s1)C(=O)c1c(O)ccc(O)c1C2=O
IC50 (HaCaT [1]): 0.5 µM

CCCCc1ccc2c(c1O)C(=O)c1sccc1C2=O
IC50 (HaCaT [1]): > 30 µM

COc1cccc2c1C(=O)c1sccc1C2=O
IC50 (HaCaT [1]): 13.5 µM

CC(=O)c1cc2c(s1)C(=O)c1ccccc1C2=O
IC50 (HaCaT [1]): 0.44 µM

O=C1c2c(O)cccc2Cc2cccc(O)c21 [ANTHRALIN]
Activity (HaCaT [9]): 239 mU/ml

CC1(C)CCC2=C(O1)c1ccccc1C(=O)C2=O [LAPACHONE]
Activity (HaCaT [9]): 268 mU/ml

CC1=CC(=O)c2ccccc2C1=O [MENADIONE]
Activity (HaCaT [2]): 3.1% | Flu intensity (HaCaT [3]): 457.2 | Activity [4]: 1 µmol/L/min | Flu intensity (HaCaT [5]): 44 | Flu intensity (HaCaT [6]): 431.9 | Activity [7]: 2.1 µmol/L/min | Activity (HaCaT [8]): 4.8%

O=C1c2ccccc2C(=O)c2sccc21 [THIOPHENONAPHTHOQUINONE]
IC50 (HaCaT [1]): 4.8 µM
